Assay results reported in ChEMBL document CHEMBL1157888, “New 5-HT(1A) receptor ligands containing a N'-cyanoisonicotinamidine nucleus: synthesis and in vitro pharmacological evaluation” (Bioorg Med Chem Lett, 2010).

Experiments:
[1] = biological target: T1, 5-hydroxytryptamine receptor 2C (Rattus norvegicus, UniProt P08909); test: Displacement of [3H]mesulergine from 5-HT2C receptor in Sprague-Dawley rat brain cortex after 15 mins
T1 sequence (P08909 whole entry): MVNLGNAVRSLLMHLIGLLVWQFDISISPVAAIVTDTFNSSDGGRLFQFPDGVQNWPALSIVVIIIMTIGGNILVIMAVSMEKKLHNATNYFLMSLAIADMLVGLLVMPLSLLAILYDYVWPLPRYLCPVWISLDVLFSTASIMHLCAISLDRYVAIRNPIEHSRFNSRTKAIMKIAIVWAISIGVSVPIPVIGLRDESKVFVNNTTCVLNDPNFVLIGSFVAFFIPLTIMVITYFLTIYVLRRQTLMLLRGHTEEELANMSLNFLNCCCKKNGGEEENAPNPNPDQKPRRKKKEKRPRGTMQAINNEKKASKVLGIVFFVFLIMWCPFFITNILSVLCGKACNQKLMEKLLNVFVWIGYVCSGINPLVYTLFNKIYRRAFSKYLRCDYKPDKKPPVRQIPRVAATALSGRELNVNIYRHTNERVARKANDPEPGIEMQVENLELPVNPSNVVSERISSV
Procedure, shortened: (§1)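 Radioligand competition binding. Compounds were dissolved in ethanol or in 5% DMSO, and blank runs checked 5% DMSO for interference with binding. Six test-compound concentrations, each in triplicate, gave IC50 values by curve fitting. Ki was calculated by Cheng–Prusoff, Ki = IC50/(1 + S/KD), where S is the hot-ligand concentration and KD came from Scatchard analysis for each labeled ligand.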

[2] = biological target: 5-hydroxytryptamine receptor 2A (Rattus norvegicus, UniProt P14842); test: Displacement of [3H]ketanserin hydrochloride from 5-HT2A receptor in Sprague-Dawley rat brain cortex after 15 mins; procedure, shortened: as §1
[3] = biological target: T2, 5-hydroxytryptamine receptor 1A (Rattus norvegicus, UniProt P19327); test: Displacement of [3H]-8-OH-DPAT from 5-HT1A receptor in Sprague-Dawley rat brain cortex after 30 mins liquid scintillation spectrometer; type: tissue-based, Cerebral cortex; procedure, shortened: as §1
T2 sequence (P19327 whole entry): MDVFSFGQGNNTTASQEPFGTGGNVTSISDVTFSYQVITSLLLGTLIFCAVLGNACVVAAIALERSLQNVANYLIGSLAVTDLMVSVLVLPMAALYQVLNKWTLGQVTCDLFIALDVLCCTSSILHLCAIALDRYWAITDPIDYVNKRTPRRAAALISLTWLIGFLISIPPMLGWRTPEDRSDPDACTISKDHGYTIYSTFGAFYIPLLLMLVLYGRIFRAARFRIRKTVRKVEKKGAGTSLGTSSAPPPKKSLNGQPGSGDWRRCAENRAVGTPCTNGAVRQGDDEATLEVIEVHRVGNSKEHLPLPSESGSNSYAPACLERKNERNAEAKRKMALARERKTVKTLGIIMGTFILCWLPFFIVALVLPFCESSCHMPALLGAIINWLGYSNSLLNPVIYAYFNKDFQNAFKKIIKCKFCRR

[4] = biological target: T3, Adrenergic receptor alpha-2 (Rattus norvegicus, UniProt P22086+P19328+P22909); test: Displacement of [3H]yohimbine from alpha 2 adrenergic receptor in rat brain cortex after 30 mins by liquid scintillation counting; type: tissue-based; procedure, shortened: as §1
T3 sequence (P22086 whole entry): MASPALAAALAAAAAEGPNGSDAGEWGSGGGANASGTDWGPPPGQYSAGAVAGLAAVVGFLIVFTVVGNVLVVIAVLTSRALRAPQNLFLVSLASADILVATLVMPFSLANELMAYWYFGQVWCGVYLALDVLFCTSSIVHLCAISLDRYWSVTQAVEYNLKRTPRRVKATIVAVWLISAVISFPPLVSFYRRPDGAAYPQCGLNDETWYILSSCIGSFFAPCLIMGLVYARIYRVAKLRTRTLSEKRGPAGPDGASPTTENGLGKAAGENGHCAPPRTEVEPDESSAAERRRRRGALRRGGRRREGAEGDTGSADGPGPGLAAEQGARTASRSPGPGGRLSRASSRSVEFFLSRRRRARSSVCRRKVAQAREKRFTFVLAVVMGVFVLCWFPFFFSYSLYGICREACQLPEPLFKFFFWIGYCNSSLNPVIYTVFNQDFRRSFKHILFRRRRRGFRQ
T3 sequence (P19328 whole entry): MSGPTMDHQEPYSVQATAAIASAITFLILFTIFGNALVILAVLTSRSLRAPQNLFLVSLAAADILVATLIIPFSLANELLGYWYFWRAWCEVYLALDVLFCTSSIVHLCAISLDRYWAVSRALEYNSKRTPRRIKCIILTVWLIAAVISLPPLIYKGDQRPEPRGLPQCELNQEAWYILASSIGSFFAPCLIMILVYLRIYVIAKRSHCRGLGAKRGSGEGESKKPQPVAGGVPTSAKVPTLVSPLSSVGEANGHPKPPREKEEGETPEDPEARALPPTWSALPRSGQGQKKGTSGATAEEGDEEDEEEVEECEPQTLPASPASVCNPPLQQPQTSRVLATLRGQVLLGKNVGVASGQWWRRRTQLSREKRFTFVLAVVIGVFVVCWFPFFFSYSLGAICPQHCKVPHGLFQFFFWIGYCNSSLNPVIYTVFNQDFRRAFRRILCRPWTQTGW
T3 sequence (P22909 whole entry): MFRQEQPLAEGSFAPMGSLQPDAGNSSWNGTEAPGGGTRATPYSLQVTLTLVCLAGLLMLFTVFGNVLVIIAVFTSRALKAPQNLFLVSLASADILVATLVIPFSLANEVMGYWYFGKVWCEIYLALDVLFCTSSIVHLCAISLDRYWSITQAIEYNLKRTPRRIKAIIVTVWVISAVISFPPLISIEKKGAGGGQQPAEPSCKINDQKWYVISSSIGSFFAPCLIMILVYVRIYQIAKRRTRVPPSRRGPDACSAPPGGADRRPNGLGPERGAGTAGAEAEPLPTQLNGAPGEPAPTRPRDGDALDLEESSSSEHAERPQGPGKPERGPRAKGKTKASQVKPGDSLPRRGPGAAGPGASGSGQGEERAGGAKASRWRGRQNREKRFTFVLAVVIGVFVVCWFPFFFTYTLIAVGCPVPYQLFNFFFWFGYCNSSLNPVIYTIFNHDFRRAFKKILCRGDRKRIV

[5] = biological target: T4, Adrenergic receptor alpha-1 (Rattus norvegicus, UniProt P15823+P23944+P43140); test: Displacement of [3H]prazosin from alpha1 adrenergic receptor in rat striatum after 30 mins by liquid scintillation counting; conditions: in the assay text read “rat brain cortex” for “rat striatum”; procedure, shortened: as §1
T4 sequence (P15823 whole entry): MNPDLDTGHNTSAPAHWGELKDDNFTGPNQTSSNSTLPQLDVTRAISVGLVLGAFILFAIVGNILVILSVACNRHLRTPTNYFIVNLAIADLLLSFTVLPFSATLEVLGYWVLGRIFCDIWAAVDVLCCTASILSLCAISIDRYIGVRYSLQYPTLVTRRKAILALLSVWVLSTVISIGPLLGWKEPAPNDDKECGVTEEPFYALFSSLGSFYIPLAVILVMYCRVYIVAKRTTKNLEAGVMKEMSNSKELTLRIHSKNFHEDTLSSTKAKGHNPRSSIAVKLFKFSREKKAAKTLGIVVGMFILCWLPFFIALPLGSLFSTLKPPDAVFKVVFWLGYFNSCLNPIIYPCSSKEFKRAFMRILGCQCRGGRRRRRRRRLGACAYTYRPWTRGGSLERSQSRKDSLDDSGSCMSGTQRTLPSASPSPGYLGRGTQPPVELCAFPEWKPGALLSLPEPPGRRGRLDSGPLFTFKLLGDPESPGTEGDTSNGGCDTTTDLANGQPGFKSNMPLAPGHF
T4 sequence (P23944 whole entry): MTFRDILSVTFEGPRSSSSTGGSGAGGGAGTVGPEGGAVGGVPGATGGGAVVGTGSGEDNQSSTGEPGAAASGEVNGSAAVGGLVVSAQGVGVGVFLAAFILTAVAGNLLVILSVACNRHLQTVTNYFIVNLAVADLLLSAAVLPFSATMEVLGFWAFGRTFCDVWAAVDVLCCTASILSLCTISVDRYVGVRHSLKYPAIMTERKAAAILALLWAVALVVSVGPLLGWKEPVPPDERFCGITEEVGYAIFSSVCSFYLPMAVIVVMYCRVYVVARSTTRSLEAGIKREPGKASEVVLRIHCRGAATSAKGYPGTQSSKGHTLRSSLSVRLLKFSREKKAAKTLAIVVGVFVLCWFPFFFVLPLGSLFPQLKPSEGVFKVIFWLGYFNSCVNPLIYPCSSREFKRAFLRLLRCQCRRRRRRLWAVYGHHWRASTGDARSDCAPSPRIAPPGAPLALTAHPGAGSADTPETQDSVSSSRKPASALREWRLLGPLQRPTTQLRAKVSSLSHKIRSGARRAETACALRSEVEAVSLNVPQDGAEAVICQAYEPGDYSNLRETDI
T4 sequence (P43140 whole entry): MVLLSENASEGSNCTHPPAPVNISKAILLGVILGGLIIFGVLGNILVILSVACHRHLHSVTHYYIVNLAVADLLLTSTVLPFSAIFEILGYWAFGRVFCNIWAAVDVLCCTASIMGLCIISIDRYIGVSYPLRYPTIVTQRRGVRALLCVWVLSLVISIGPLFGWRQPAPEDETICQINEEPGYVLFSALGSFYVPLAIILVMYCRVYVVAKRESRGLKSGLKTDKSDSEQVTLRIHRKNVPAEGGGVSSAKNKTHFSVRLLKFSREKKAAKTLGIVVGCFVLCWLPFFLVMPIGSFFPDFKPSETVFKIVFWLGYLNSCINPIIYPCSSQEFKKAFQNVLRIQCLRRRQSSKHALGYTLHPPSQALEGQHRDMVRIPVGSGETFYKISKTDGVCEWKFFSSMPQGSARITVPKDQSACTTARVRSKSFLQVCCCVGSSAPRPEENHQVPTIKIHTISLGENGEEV

D(2) dopamine receptor = D(2) dopamine receptor (Rattus norvegicus, UniProt P61169); test: Displacement of [3H]spiperone from dopamine D2 receptor in rat striatum after 15 mins by liquid scintillation counting; procedure, shortened: as §1
D(1A) dopamine receptor = D(1A) dopamine receptor (Rattus norvegicus, UniProt P18901); test: Displacement of [3H]SCH-23390 from dopamine D1 receptor in rat striatum after 15 mins by liquid scintillation counting; procedure, shortened: as §1
D(1A) dopamine receptor, sequence (P18901 whole entry): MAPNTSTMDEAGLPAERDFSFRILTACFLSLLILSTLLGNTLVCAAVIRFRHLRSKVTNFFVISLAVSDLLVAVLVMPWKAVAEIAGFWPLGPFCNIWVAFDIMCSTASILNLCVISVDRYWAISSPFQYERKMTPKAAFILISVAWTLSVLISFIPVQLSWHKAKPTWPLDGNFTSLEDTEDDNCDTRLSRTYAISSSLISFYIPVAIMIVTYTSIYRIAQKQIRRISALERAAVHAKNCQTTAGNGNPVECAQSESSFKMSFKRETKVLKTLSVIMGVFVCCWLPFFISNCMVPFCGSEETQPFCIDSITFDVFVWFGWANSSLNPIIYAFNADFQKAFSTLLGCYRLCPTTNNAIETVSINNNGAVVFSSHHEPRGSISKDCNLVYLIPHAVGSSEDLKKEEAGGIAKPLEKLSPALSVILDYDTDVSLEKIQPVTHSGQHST

5-hydroxytryptamine receptor 2A, sequence (P14842 whole entry): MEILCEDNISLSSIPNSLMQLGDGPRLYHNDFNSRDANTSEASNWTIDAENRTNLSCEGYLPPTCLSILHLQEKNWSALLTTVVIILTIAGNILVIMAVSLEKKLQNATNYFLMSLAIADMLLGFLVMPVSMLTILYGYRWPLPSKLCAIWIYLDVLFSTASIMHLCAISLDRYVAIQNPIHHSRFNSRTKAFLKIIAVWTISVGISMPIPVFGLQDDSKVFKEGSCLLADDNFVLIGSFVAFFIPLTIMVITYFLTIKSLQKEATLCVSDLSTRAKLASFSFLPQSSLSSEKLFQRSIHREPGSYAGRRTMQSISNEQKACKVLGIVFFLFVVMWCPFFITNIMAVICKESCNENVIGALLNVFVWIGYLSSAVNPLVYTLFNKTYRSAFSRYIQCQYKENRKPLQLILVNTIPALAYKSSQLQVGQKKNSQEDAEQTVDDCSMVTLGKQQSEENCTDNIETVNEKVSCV
D(2) dopamine receptor, sequence (P61169 whole entry): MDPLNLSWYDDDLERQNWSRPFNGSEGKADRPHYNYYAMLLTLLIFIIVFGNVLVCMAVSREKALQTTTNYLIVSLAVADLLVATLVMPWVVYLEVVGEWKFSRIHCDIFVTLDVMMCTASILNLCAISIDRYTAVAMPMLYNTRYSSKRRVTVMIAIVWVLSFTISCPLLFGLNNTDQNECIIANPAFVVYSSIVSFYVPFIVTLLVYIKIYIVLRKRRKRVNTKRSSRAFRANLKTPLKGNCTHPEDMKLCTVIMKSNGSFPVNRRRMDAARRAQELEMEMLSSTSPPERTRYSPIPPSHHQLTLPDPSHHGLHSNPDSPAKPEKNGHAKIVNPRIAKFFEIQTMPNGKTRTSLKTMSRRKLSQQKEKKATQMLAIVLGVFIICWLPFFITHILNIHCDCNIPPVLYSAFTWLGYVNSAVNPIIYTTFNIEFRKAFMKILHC

SMILES	Ki [1]	Ki ([2]; read-out: Ki) [nM]	Ki ([3]; read-out: Ki) [nM]	Ki [4] [nM]	Ki [5] [nM]	Ki (D(2) dopamine receptor) [nM]	Ki (D(1A) dopamine receptor) [nM]	Ki ([1]; read-out: Ki) [nM]	Ki [2]	Ki [3]
COc1ccc(N2CCN(CCCN/C(=N\C#N)c3ccncc3)CC2)cc1	Not Active	> 10000	> 10000	–	–	–	–	–	–	–
N#C/N=C(\NCCCN1CCN(c2cccc(Cl)c2)CC1)c1ccncc1	Not Active	> 10000	6.17	> 10000	912	> 10000	1630	–	–	–
N#C/N=C(\NCCCN1CCN(c2ccccc2Cl)CC1)c1ccncc1	Not Active	> 10000	166	–	–	–	–	–	–	–
CCOc1ccccc1N1CCN(CCCN/C(=N\C#N)c2ccncc2)CC1	–	1900	21.3	516	190	> 10000	> 10000	11.5	–	–
COc1ccccc1N1CCN(CCCN/C(=N\C#N)c2ccncc2)CC1	Not Active	> 10000	1.47	2570	> 10000	> 10000	> 10000	–	–	–
N#C/N=C(\NCCCN1CCN(c2ccccn2)CC1)c1ccncc1	Not Active	–	0.038	> 10000	> 10000	> 10000	> 10000	–	Not Active	–
CCOCCN1CCN(CCCN/C(=N\C#N)c2ccncc2)CC1	Not Active	–	> 10000	–	–	–	–	–	Not Active	–
N#C/N=C(\NCCCN1CCN(c2ccccc2C#N)CC1)c1ccncc1	Not Active	> 10000	–	–	–	–	–	–	–	Not Active
N#C/N=C(\NCCCN1CCN(C(=O)c2ccco2)CC1)c1ccncc1	Not Active	> 10000	> 10000	–	–	–	–	–	–	–
C=CCN1CCN(CCCN/C(=N\C#N)c2ccncc2)CC1	Not Active	–	–	–	–	–	–	–	Not Active	Not Active
N#C/N=C(\NCCCN1CCN(c2cccc(C(F)(F)F)c2)CC1)c1ccncc1	Not Active	32.1	141	–	–	–	–	–	–	–
N#C/N=C(\NCCCN1CCN(Cc2ccc3c(c2)OCO3)CC1)c1ccncc1	Not Active	> 10000	> 10000	–	–	–	–	–	–	–
Cc1cccc(N2CCN(CCCN/C(=N\C#N)c3ccncc3)CC2)c1C	Not Active	> 10000	101	–	–	–	–	–	–	–
COCCN1CCN(CCCN/C(=N\C#N)c2ccncc2)CC1	Not Active	> 10000	–	–	–	–	–	–	–	Not Active
N#C/N=C(\NCCCN1CCN(c2ncccn2)CC1)c1ccncc1	Not Active	–	172	–	–	–	–	–	Not Active	–
